Test results from ChEMBL document CHEMBL4196017, “Design, synthesis and identification of silicon-containing HCV NS5A inhibitors with pan-genotype activity” (Eur J Med Chem, 2018).

Key:
Cytochrome P450 2B6 = target: T1, Cytochrome P450 2B6 (Homo sapiens, UniProt P20813); assay: Inhibition of CYP2B6 in human liver microsomes at 1 to 10 uM using bupropion hydrochloride as substrate preincubated for 5 mins followed by NADPH addition measured after 30 mins by UPLC-MS/MS analysis relative to control; type: ADME; settings: 0.5 h
T1 sequence (P20813 whole entry): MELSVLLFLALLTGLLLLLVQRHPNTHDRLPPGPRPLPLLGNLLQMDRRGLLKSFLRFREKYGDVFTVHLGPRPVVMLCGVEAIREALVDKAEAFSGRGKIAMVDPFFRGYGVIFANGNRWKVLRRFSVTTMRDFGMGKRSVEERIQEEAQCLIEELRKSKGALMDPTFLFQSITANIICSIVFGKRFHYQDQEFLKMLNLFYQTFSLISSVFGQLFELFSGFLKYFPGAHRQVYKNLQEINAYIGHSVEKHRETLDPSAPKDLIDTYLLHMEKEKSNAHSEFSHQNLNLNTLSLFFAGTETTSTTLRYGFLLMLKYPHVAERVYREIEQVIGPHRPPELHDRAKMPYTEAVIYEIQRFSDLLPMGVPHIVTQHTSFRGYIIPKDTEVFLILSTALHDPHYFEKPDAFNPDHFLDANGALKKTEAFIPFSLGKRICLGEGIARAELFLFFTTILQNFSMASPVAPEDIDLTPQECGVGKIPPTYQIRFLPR

[1] = Protein binding in human plasma at 1 uM after 6 hrs by UPLC-MS/MS based equilibrium dialysis method; type: ADME, cell-free; settings: read-out: PPB (converted)
Summary of the method: (§1)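 Equilibrium dialysis: plasma (pH 7.4) preincubated 15 min at 37 °C, spiked with compound at 1 or 10 µM (0.5% DMSO final); dialysed against 100 mM phosphate buffer pH 7.4, 6 h at 37 °C, 100 rpm; donor and receiver samples analysed by UPLC-MS/MS.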

[2] = Half life in beagle dog at 2 mg/kg, po administered as single dose by UPLC-MS/MS analysis; type: ADME, organism-based, Canis lupus familiaris; settings: in vivo
[3] = Cytotoxicity against HUVEC assessed as growth inhibition at 50 uM relative to control; type: cell-based; settings: human, read-out: GI
Summary of the method: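 HUVEC from healthy donors exposed to compound at 50 µM; percent inhibition reported as mean of n = 3.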

Cytochrome P450 2C19 = Cytochrome P450 2C19 (Homo sapiens, UniProt P33261); assay: Inhibition of CYP2C19 in human liver microsomes at 1 to 10 uM using (S)-mephenytoin as substrate preincubated for 5 mins followed by NADPH addition measured after 30 mins by UPLC-MS/MS analysis relative to control; type: ADME; settings: 0.5 h
Cytochrome P450 2A6 = target: T2, Cytochrome P450 2A6 (Homo sapiens, UniProt P11509); assay: Inhibition of CYP2A6 in human liver microsomes at 1 to 10 uM using coumarin as substrate preincubated for 5 mins followed by NADPH addition measured after 30 mins by UPLC-MS/MS analysis relative to control; type: ADME; settings: 0.5 h
T2 sequence (P11509 whole entry): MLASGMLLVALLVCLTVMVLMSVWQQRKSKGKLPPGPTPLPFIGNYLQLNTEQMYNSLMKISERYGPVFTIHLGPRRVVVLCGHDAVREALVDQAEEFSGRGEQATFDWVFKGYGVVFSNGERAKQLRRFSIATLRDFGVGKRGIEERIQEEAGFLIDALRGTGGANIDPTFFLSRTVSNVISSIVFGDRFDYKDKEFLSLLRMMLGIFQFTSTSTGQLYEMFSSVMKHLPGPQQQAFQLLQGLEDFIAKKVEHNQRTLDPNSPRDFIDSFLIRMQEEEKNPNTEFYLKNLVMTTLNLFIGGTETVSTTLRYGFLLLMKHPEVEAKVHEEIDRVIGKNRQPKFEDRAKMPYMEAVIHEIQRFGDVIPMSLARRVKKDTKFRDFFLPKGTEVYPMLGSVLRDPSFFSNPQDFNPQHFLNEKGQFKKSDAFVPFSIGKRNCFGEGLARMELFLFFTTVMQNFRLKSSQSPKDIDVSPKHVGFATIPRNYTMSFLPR

hERG (KCNH2) = hERG (KCNH2) (Homo sapiens, UniProt Q12809); assay: Inhibition of human ERG assessed as reduction in peak tail current at 10 uM at holding potential of -80 mV by patch clamp method relative to control
Summary of the method: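 Whole-cell patch clamp, room temperature; hold -80 mV, 2 s +50 mV depolarization then 3 s -50 mV repolarization every 30 s; peak tail current referenced to initial 50 ms step to -50 mV; 3 min vehicle stabilization, then test solution until stable (<5% over ~5 sweeps) or 6 min max; mean ± SD, n = 3.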

[4] = Protein binding in mouse plasma at 1 uM after 6 hrs by UPLC-MS/MS based equilibrium dialysis method; type: ADME, cell-free; settings: read-out: PPB (converted); summary of the method: as §1
[5] = Metabolic stability in rat liver microsomes assessed as parent compound remaining at 0.2 uM preincubated for 5 mins followed by NADPH addition measured up to 60 mins by UPLC-MS/MS analysis; type: ADME, microsome; settings: read-out: Stability
Summary of the method: (§2)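 Pooled mouse, rat or human liver microsomes 0.2 mg/mL with 1 mM NADPH, 5 mM MgCl2, 100 mM potassium phosphate pH 7.4 and 0.2 µM compound; 5-min preincubation at 37 °C, NADPH start, sampled at 5, 15, 30, 60 min; ice-cold acetonitrile stop; UPLC-MS/MS; percent parent remaining at 60 min.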

[6] = Metabolic stability in human liver microsomes assessed as parent compound remaining at 0.2 uM preincubated for 5 mins followed by NADPH addition measured up to 60 mins by UPLC-MS/MS analysis; type: ADME, microsome; settings: read-out: Stability; summary of the method: as §2
[7] = Cmax in beagle dog at 2 mg/kg, po administered as single dose by UPLC-MS/MS analysis; type: ADME, organism-based, Canis lupus familiaris; design: dose 2 mg/kg, route oral; settings: in vivo
[8] = Tmax in mouse at 10 mg/kg, ig administered as single dose by UPLC-MS/MS analysis; type: ADME, organism-based; settings: in vivo, po
Summary of the method: (§3)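 Adult male mice (12 h light-dark, 22 °C, 55% humidity) fasted 12 h with free water, then given a single 10 mg/kg intragastric dose; plasma concentrations by UPLC-MS/MS; PK parameters calculated by software.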

[9] = Ratio of drug uptake in Sprague-Dawley rat liver to plasma at 10 mg/kg, ig administered as single dose measured after 0.5 hrs by UPLC-MS/MS analysis; type: ADME, organism-based; settings: po
[10] = Protein binding in rat plasma at 10 uM after 6 hrs by UPLC-MS/MS based equilibrium dialysis method; type: ADME, cell-free; settings: read-out: PPB (converted); summary of the method: as §1
[11] = Cmax in mouse at 10 mg/kg, ig administered as single dose by UPLC-MS/MS analysis; type: ADME, organism-based; design: dose 10 mg/kg, route intragastric; settings: in vivo, po; summary of the method: as §3
[12] = Protein binding in dog plasma at 1 uM after 6 hrs by UPLC-MS/MS based equilibrium dialysis method; type: ADME, cell-free, Canis lupus familiaris; settings: read-out: PPB (converted); summary of the method: as §1

Chain of hERG (KCNH2) (Q12809 whole entry): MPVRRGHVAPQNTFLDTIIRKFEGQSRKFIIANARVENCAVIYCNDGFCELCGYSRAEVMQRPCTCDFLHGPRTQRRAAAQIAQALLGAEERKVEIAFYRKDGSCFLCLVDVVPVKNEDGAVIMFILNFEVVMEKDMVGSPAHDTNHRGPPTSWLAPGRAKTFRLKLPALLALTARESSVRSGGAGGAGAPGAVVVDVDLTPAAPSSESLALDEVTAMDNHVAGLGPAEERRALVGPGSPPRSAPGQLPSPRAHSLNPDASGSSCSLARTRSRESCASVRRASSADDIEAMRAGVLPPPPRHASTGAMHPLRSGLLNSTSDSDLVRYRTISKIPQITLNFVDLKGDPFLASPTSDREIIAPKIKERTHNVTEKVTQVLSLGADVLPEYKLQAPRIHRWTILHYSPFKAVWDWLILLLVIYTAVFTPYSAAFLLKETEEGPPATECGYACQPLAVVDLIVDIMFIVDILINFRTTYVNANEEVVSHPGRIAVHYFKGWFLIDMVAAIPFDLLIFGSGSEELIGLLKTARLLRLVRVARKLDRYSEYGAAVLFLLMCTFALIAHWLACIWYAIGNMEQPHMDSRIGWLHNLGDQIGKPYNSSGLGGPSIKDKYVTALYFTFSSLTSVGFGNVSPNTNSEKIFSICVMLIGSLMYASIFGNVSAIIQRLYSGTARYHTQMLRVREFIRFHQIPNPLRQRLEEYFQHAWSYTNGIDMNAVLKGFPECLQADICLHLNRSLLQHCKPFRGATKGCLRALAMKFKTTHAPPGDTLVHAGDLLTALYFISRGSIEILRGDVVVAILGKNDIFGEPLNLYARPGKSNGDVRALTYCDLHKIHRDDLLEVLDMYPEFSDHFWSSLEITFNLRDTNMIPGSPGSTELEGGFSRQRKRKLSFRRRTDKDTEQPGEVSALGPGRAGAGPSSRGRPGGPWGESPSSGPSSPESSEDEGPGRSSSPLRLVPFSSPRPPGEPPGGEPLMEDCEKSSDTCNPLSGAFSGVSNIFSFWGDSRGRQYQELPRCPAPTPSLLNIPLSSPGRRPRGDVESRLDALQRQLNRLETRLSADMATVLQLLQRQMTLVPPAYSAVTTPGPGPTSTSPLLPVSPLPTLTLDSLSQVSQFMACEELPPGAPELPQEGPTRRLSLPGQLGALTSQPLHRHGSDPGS
Chain of Cytochrome P450 2C19 (P33261 whole entry): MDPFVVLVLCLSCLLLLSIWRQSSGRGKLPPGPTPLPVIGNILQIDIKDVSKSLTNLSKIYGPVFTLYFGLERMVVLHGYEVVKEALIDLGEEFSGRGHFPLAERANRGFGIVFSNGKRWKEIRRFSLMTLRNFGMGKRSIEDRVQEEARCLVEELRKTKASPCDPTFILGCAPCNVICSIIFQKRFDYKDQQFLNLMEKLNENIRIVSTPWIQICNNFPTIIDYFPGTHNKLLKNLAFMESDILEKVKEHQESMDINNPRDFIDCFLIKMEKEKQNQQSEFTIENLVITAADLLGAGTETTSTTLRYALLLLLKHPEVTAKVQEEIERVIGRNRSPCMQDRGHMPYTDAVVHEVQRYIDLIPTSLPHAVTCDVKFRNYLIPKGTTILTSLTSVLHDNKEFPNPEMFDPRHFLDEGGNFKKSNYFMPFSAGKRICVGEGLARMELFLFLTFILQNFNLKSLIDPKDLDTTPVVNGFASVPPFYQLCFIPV

SMILES | inhibition (INH) (Cytochrome P450 2B6) | fraction unbound at 6 h, 1 µM [1] | half-life [2] | inhibition at 50 µM [3] | inhibition (INH) (Cytochrome P450 2C19) | inhibition (INH) (Cytochrome P450 2A6) | inhibition at 10 µM (hERG (KCNH2)) | fraction unbound at 6 h, 1 µM [4] | remaining at 1 h, 0.2 µM [5] | remaining at 1 h, 0.2 µM [6] | Cmax [7] | Tmax [8] | Kp at 0.5 h [9] | fraction unbound at 6 h, 10 µM [10] | Cmax [11] | fraction unbound at 6 h, 1 µM [12]
CC[Si](CC)(CC)c1ccc(N2[C@H](c3ccc(NC(=O)[C@@H]4CCCN4C(=O)[C@@H](NC(=O)OC)C(C)C)cc3)CC[C@H]2c2ccc(NC(=O)[C@@H]3CCCN3C(=O)[C@@H](NC(=O)OC)C(C)C)cc2)cc1 | Not Active | 8e-05 | 762 min | 16.6% | Not Active | Not Active | 8.7% | 8e-05 | 98% | 85.6% | 29.2 ng/mL | 3 h | 7.22 | 0.00017 | 198 ng/mL | 4e-05
COC(=O)N[C@H](C(=O)N1CCC[C@H]1C(=O)Nc1ccc([C@@H]2CC[C@@H](c3ccc(NC(=O)[C@@H]4CCCN4C(=O)[C@@H](NC(=O)OC)C(C)C)cc3)N2c2ccc(C(C)(C)C)cc2)cc1)C(C)C [OMBITASVIR] | Not Active | 3e-05 | 666 min | 11.8% | Not Active | Not Active | 1.8% | 4e-05 | 101% | 96.2% | 15.7 ng/mL | 3 h | 43.4 | 1e-05 | 583 ng/mL | 2e-05
